We go through 15 compounds from PubChem BioAssay.

Active and inactive are the calls of the source.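 Rule for the calls, unless noted: active = viability loss from added drug above about 55%, and viability with drug at most 40%, in both replicates (limit read from the data, passing the limit was not always enough); inconclusive = both conditions met in only one replicate; inactive = neither replicate meets both conditions.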

Assay [1] can be described thus: Her2 expression decrease, cell viability multiplex – SKBR3 breast tumor cells, AlphaScreen, ATP viability, primary screen (AID 461;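 active = Her2 level under about 52% in both replicate screens, with viability over 70% of control, limit read from the data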;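 for Her2 level: lower value means less Her2 protein in the cells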;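 for viability: percent of carrier control wells set as 100% viability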). The note with it: SKBR3 Her2 protein level, 18-24 h, measured here: SKBR3 viability, ATP luminescence, at 10 µM. A general note: Bead proximity is the source of the signal in Alpha formats.
Assay [2] concerns the target Receptor tyrosine-protein kinase erbB-2 (Homo sapiens) (UniProt P04626). Described as above. The note with it: 18-24 h, at 10 µM, stronger effect = lower value.
Assay [3] can be described thus: reduced viability of SK-BR-3 breast cancer cells – cell-based, 24 h, human, pilot screen (AID 572;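 active = viability at or below 10% of carrier control in both of two separate runs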;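 note: compound exposure lasted between 18 and 24 h rather than exactly 24 h; 100% = carrier-treated control wells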). The note with it: SK-BR-3 viability, CellTiter-Glo luminescence, at 10 µM, stronger effect = lower value. (In general: ATP-based viability assays read luminescence as a measure of living cells.)
A short description of assay [4]: HUVEC growth inhibition – cell-based, human, primary screen (AID 575;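 active = viability at or below 30% in both replicate assays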;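 note: 100% = median of untreated cell wells with 0.1% DMSO on each plate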). The note with it: HUVEC proliferation, CellTiter-Glo luminescence, 72 h; at 10 µM; stronger effect = lower value. The procedure, abridged: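 Assay system: Primary human umbilical vein endothelial cells | Quantity: 1250 cells per well | Medium: Supplemented EBM, 2% fetal bovine serum | Detection: CellTiter-Glo luminescence measuring cellular ATP | Read-out: % viability vs DMSO wells | Plate: Collagen-coated 384-well format | Times: 72 h exposure, 37 °C, 5% CO2, 30 min RT equilibration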

Assay [5] can be described thus: H69AR cell proliferation blockers – human, duplicate replicates, primary screen (AID 580;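 active = viability at or under a set limit in both replicates, limit being median viability minus 3 SD, cut at about 48% in these data, passing the limit was not always enough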;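 note: 100% = mean luminescence of untreated wells and 0% = no signal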). As to conditions: H69AR lung tumor cells viability, ATP luminescence, 72 h; at 10 µM; stronger effect = lower value.
Assay [6] in a line: MRP1 drug-resistance reversers in H69AR cells – cell-based, doxorubicin co-treatment, pilot screen (AID 601). The note with it: CellTiter-Glo, 72 h, at 10 µM; for differential viability (reversal): stronger effect = higher value.
A short description of assay [7]: yeast transport mutant growth inhibition pilot in 384-well plates, post-Golgi transport modulator project (AID 636; in the data active = inhibition above about 31%). As to conditions: absorbance 615 nm, about 18 h, stronger effect = higher value.
The nature of assay [8]: growth suppression of yeast trafficking mutant, preliminary HTS, modulators of trafficking downstream of Golgi apparatus project, 1536-format plate, OD 615 nm (AID 637; in the data active = inhibition above about 30%). As to conditions: yeast transport mutant growth, absorbance 615 nm, 18 h; stronger effect = higher value.
The mark [9] stands for this setting: H69AR cells + 2 uM doxorubicin, measured here: viability with 2 uM doxorubicin, stronger effect = lower value.
Setting [10] is: H69AR cells, compound alone cytotoxicity.

Receptor tyrosine-protein kinase erbB-2 (Homo sapiens), sequence (P04626 whole entry, looked up): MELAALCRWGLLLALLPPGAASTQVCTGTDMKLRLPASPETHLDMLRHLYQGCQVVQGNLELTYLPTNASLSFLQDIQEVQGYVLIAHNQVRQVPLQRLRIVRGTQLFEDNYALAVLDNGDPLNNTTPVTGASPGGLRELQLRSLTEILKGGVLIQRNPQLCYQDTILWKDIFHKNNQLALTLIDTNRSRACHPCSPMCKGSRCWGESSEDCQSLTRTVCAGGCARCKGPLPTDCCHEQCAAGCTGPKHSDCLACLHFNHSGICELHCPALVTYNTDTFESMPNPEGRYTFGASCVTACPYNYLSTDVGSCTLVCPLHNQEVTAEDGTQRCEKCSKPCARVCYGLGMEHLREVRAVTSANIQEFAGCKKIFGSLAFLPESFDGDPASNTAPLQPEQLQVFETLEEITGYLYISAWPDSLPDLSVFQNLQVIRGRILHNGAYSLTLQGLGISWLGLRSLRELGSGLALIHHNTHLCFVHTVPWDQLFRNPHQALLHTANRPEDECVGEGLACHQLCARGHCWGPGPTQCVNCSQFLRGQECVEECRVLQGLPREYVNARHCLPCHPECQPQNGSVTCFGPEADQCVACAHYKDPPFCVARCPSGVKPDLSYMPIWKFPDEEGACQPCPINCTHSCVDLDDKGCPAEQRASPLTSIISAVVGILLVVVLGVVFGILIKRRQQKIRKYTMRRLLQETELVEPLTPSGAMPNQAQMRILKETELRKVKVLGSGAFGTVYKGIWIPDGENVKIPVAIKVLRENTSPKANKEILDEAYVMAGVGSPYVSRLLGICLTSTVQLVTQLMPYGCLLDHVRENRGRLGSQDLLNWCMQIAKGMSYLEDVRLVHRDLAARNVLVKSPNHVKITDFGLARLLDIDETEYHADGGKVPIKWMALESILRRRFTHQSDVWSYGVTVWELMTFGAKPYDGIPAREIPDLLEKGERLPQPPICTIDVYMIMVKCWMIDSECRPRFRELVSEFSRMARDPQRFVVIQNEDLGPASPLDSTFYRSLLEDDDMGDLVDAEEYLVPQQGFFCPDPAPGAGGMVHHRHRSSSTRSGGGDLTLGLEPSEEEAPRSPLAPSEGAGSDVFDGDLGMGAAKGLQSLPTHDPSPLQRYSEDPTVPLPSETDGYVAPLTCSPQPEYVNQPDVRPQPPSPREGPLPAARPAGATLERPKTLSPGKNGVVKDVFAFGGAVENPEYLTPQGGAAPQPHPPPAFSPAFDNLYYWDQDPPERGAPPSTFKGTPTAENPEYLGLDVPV

The viability is a read-out of living cells in per cent, often relative to untreated cells. As usually defined, the inhibition is the drop in the measured response relative to a control, in per cent. For `Cn1c(=O)cc(OCC(=O)N2CCN(c3cccc(C(F)(F)F)c3)CC2)c2ccccc21`, the viability in assay [1] is 89%; in assay [3] it was 89% (inactive); in assay [4], 90.7% (inactive); in assay [5] it was 75.3% (inactive); in assay [6] (setting [9]) it was 85.3%; in assay [6] (setting [10]), 75.3%. Besides, the Her2 level in assay [2] was 82% (inactive). The differential viability (reversal) in assay [6] (H69AR cells + 2 uM doxorubicin) is -10% (inactive). The inhibition was -6.27% (inactive) in assay [7] and 5.57% (inactive) in assay [8].

On to `CCOc1ccc(C2CC(c3cccc(C)c3)n3ncnc3N2)cc1` (stereo not given), for which the viability was 101% in assay [1]; 101% (inactive) in assay [3]; 94% (inactive) in assay [4]; 111% (inactive) in assay [5]; 93.1% in assay [6] (setting [9]); 111% in assay [6] (setting [10]). For the same compound, the Her2 level in assay [2] was 100% (inactive). Besides, the differential viability (reversal) in assay [6] (H69AR cells + 2 uM doxorubicin) was 18% (inactive). In addition, the inhibition in assay [7] is 1.41% (inactive); in assay [8] it was -3% (inactive).

Consider `COc1ccc(-c2cc(O)cc(O)c2)cc1`, for which the viability was 108% in assay [1]; 108% (inactive) in assay [3]; 71.7% (inactive) in assay [4]; 87.6% (inactive) in assay [5]; 79.9% in assay [6] (setting [9]); 87.6% in assay [6] (setting [10]). Further, the Her2 level in assay [2] was 89.5% (inactive). Further, the differential viability (reversal) in assay [6] (H69AR cells + 2 uM doxorubicin) is 7.77% (inactive). Moreover, the inhibition is -8.24% (inactive) in assay [7] and 4.26% (inactive) in assay [8].

Regarding `CC(c1ccccc1)N1C(=O)c2ccc(C(=O)NCc3ccco3)cc2C1=O` (stereo not given), the viability in assay [1] is 104%; in assay [3], 104% (inactive); in assay [4], 93.6% (inactive); in assay [5], 95.7% (inactive); in assay [6] (setting [9]) it was 90.1%; in assay [6] (setting [10]) it was 95.7%. Moreover, the Her2 level in assay [2] was 84% (inactive). Also, the differential viability (reversal) in assay [6] (H69AR cells + 2 uM doxorubicin) is 5.55% (inactive). Further, the values for the inhibition in assay [7] and in assay [8] were -3.16% (inactive) and -4.92% (inactive), respectively.

In the case of `O=C(c1ccccc1F)N1CCN(Cc2cccc(Cl)c2)CC1`, the viability is 101% in assay [1]; 101% (inactive) in assay [3]; 107% (inactive) in assay [4]; 100% (inactive) in assay [5]; 83.6% in assay [6] (setting [9]); 100% in assay [6] (setting [10]). Besides, the Her2 level in assay [2] was 104% (inactive). For the same compound, in assay [6] (H69AR cells + 2 uM doxorubicin), the differential viability (reversal) was 16.8% (inactive). The inhibition is -5.32% (inactive) in assay [7] and -2.86% (inactive) in assay [8].

On to `Cc1cc(C(=O)NCCN2CCN(c3cccc(Cl)c3)CC2)n(-c2ccccc2)n1`, for which the viability in assay [1] is 98%; in assay [3], 98% (inactive); in assay [4] it was 42.3% (inactive); in assay [5], 23.7% (active); in assay [6] (setting [9]), 48.2%; in assay [6] (setting [10]) it was 23.7%. The Her2 level in assay [2] was 91.5% (inactive). In assay [6] (H69AR cells + 2 uM doxorubicin), the differential viability (reversal) was -24.5% (inactive). Also, the inhibition in assay [7] is -4.8% (inactive); in assay [8], -1.48% (inactive).

Turning to `COc1cc(C2C(C#N)=C(N)OC3=C2C(=O)CCC3)ccc1OC(=O)N1CCOCC1` (stereo not given), the viability in assay [1] was 132%; in assay [3], 132% (inactive); in assay [4], 93% (inactive); in assay [5] it was 87.3% (inactive); in assay [6] (setting [9]), 83.6%; in assay [6] (setting [10]), 87.3%. The Her2 level in assay [2] was 91.5% (inactive). The differential viability (reversal) in assay [6] (H69AR cells + 2 uM doxorubicin) is 3.67% (inactive). The inhibition was -5.87% (inactive) in assay [7] and -0.66% (inactive) in assay [8].

With `COC(=O)C(NC(C)=O)(Nc1nc2ccc(S(C)(=O)=O)cc2s1)C(F)(F)F` (stereo not given), the viability in assay [1] was 96.5%; in assay [3], 96.5% (inactive); in assay [4], 93.8% (inactive); in assay [5], 102% (inactive); in assay [6] (setting [9]), 101%; in assay [6] (setting [10]), 102%. Moreover, the Her2 level in assay [2] is 87.5% (inactive). The differential viability (reversal) in assay [6] (H69AR cells + 2 uM doxorubicin) was 1.18% (inactive). The inhibition was -2.11% (inactive) in assay [7] and -1.27% (inactive) in assay [8].

Take `CCOC(=O)N1CCN(c2ncnc3c2[nH]c2ccc(OC)cc23)CC1`: the viability in assay [1] is 97.5%; in assay [3], 97.5% (inactive); in assay [4], 72.4% (inactive); in assay [5], 81.3% (inactive); in assay [6] (setting [9]), 77.9%; in assay [6] (setting [10]), 81.3%. Further, the Her2 level in assay [2] was 79% (inactive). Besides, the differential viability (reversal) in assay [6] (H69AR cells + 2 uM doxorubicin) is 3.37% (inactive). Also, the inhibition is -3.6% (inactive) in assay [7] and -5.65% (inactive) in assay [8].

Consider `CCOC(=O)CSc1cn2c(n1)CCC2`, for which the viability was 99.5% in assay [1]; 99.5% (inactive) in assay [3]; 92% (inactive) in assay [4]; 92.4% (inactive) in assay [5]; 94.7% in assay [6] (setting [9]); 92.4% in assay [6] (setting [10]). For the same compound, the Her2 level in assay [2] was 103% (inactive). Moreover, the differential viability (reversal) in assay [6] (H69AR cells + 2 uM doxorubicin) was -2.28% (inactive). Further, the inhibition in assay [7] was -0.79% (inactive); in assay [8], -8.87% (inactive).

For the compound `CN(C)S(=O)(=O)c1ccc(S(=O)(=O)Nc2ccc3c(c2)oc2ccccc23)cc1`, the viability in assay [1] was 79.5%; in assay [3], 79.5% (inactive); in assay [4], 59.2% (inactive); in assay [5] it was 73.2% (inactive); in assay [6] (setting [9]), 76.1%; in assay [6] (setting [10]), 73.2%. Besides, the Her2 level in assay [2] was 97% (inactive). Besides, the differential viability (reversal) in assay [6] (H69AR cells + 2 uM doxorubicin) is -2.9% (inactive). The inhibition was 2.11% (inactive) in assay [7] and -3.64% (inactive) in assay [8].

As to `CCCn1c(=N)n(CC(=O)c2cccs2)c2ccccc21`, the viability in assay [1] was 92%; in assay [3] it was 92% (inactive); in assay [4], 93.2% (inactive); in assay [5] it was 91% (inactive); in assay [6] (setting [9]), 92.3%; in assay [6] (setting [10]) it was 91%. In addition, the Her2 level in assay [2] was 106% (inactive). Moreover, the differential viability (reversal) in assay [6] (H69AR cells + 2 uM doxorubicin) was -1.29% (inactive). Also, the inhibition in assay [7] was -7.33% (inactive); in assay [8], -4.19% (inactive).

Take `O=C1CSC(=Nc2ccc(O)cc2)N1c1ccc(O)cc1`: the viability is 93% in assay [1]; 93% (inactive) in assay [3]; 89.2% (inactive) in assay [4]; 91.4% (inactive) in assay [5]; 81.6% in assay [6] (setting [9]); 91.4% in assay [6] (setting [10]). Besides, the Her2 level in assay [2] is 89.5% (inactive). For the same compound, in assay [6] (H69AR cells + 2 uM doxorubicin), the differential viability (reversal) is 9.79% (inactive). Further, the inhibition in assay [7] was -7.07% (inactive); in assay [8] it was -1.64% (inactive).

Take `Cc1oc2c(CN3CCCC3)c(O)ccc2c(=O)c1-c1ccccc1`: the viability in assay [1] was 88.5%; in assay [3] it was 88.5% (inactive); in assay [4], 80.1% (inactive); in assay [5], 89% (inactive); in assay [6] (setting [9]), 86%; in assay [6] (setting [10]) it was 89%. Also, the Her2 level in assay [2] is 82% (inactive). Further, the differential viability (reversal) in assay [6] (H69AR cells + 2 uM doxorubicin) is 2.93% (inactive). Further, the inhibition is -4.34% (inactive) in assay [7] and 0.48% (inactive) in assay [8].

On to `CCC(=O)Nc1c2c(nn1-c1ccccc1C)CSC2`, for which the viability in assay [1] is 86.5%; in assay [3], 86.5% (inactive); in assay [4], 104% (inactive); in assay [5] it was 102% (inactive); in assay [6] (setting [9]), 89.4%; in assay [6] (setting [10]) it was 102%. In assay [2], the Her2 level is 89.5% (inactive). In addition, the differential viability (reversal) in assay [6] (H69AR cells + 2 uM doxorubicin) is 12.8% (inactive). Besides, the inhibition in assay [7] is -4.42% (inactive); in assay [8], -3.65% (inactive).
